In data set [1] the test system is Canis familiaris. In words: Toxicity in Beagle dog assessed as increase in methemoglobin level at 6.4 mg/kg/day, po between 7 to 11 days. Format: organism-based, Canis lupus familiaris. Details: route oral. Conditions: in vivo. The method in brief:
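Beagle dogs, 8-9 months old, given drug as bulk powder in gelatin capsules orally on days 1-4, at 0.0116 mmol/kg/day as base. Daily clinical observation. Methemoglobin measured by co-oximetry from jugular or cephalic blood, predose on days 1, 2 and 4, then through day 29.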

Data set [2] deals with Leishmania donovani. In words: Antileishmanial activity against Leishmania donovani HU3 infected in mouse. The class given is functional. The note with it: for ED50: Leishmania donovani, HU3. A digest of the protocol: (§1)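 L. donovani HU3 amastigotes, 1 × 10^7 given IV to mice. From day 7 post-infection, dosed orally once daily for 5 days in 0.25% methylcellulose-10% ethanol; reference stibogluconate given SC. Mice killed at day 14 post-infection. Parasite burden counted on liver impression smears against untreated controls. ED50 from linear regression, with 95% confidence limits.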

The test system of data set [3] is Pneumocystis carinii. In words: Antimicrobial activity against Pneumocystis carinii infected BALB/c mouse at 1 mg/kg/day, po after 21 days administered 4 weeks postinfection by Giemsa staining method. Format: functional, organism-based. The method in brief:
(§2)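 Female BALB/c mice, 6-8 weeks, immunosuppressed with dexamethasone […] in drinking water, then inoculated transtracheally with 10^6 P. carinii. From 4 weeks post-inoculation, drug given in drinking water for 3 weeks, 10 mice/group, intake monitored. Lung impression smears stained with Giemsa or methenamine silver, read blinded. Graded 0-5 on a log scale; group mean ± SE.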

The test system of data set [4] is Pneumocystis carinii. In words: Antimicrobial activity against Pneumocystis carinii infected BALB/c mouse at 0.25 mg/kg/day, po after 21 days administered 4 weeks postinfection by Giemsa staining method. The class given is functional, organism-based. A digest of the protocol:
as §2

Data set [5] has as its system Leishmania donovani. In words: Antileishmanial activity against Leishmania donovani HU3 infected in mouse assessed as inhibition of parasites in liver at 0.4 mg/kg/day, po treated for 5 days administered 7 days postinfection measured after 14 days post-infection. The class given is functional. The method in brief: as §1
The subject of data set [6] is Plasmodium berghei. In words: Antimalarial activity against Plasmodium berghei KBG-173 infected in Swiss(CD-1) mouse assessed as reduction in parasitemia at 4 mg/kg/day, po treated for 3 days measured on day 6. Format: functional. Details: scale not given: the % may be the effect or the level left. The method in brief:
(§3)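 CD-1 mice, 5 weeks old, male or female, groups of five, infected with 5 × 10^4 P. berghei KBG-173 parasitized erythrocytes. Drug in 0.5% hydroxyethylcellulose/0.1% Tween 80, given orally once daily on days 3, 4 and 5 post-infection. Parasitemia from blood films on day +6. Read-out also includes increase in mean survival time over controls and survivors at day +34.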

Data set [7] concerns Leishmania donovani. In words: Antileishmanial activity against Leishmania donovani HU3 infected in mouse assessed as inhibition of parasites in liver at 5 mg/kg/day, po treated for 5 days administered 7 days postinfection measured after 14 days post-infection. Format: functional. The method in brief: as §1
The subject of data set [8] is Pneumocystis carinii. In words: Antimicrobial activity against Pneumocystis carinii infected BALB/c mouse at 0.5 mg/kg/day, po after 21 days administered 4 weeks postinfection by Giemsa staining method. Format: functional, organism-based. A digest of the protocol: as §2
The subject of data set [9] is Plasmodium berghei. In words: Antimalarial activity against Plasmodium berghei KBG-173 infected in Swiss(CD-1) mouse assessed as parasitemia at 0.25 mg/kg/day, po treated for 3 days measured on day 6.
Data set [10] relates to Plasmodium berghei. In words: Antimalarial activity against Plasmodium berghei KBG-173 infected in Swiss(CD-1) mouse assessed as mean survival time at 0.25 mg/kg/day, po treated for 3 days. Format: functional. A digest of the protocol: as §3
For data set [11], the system named is Pneumocystis carinii. In words: Antimicrobial activity against Pneumocystis carinii infected BALB/c mouse at 0.1 mg/kg/day, po after 21 days administered 4 weeks postinfection by Giemsa staining method. The class given is functional, organism-based.
Data set [12] concerns Plasmodium berghei. In words: Antimalarial activity Plasmodium berghei KBG-173 infected in Swiss(CD-1) mouse assessed as survival at 2 mg/kg, po pretreated 1 day before infection measured on day 30. The class given is functional, organism-based. Details: dose 2 mg/kg. The method in brief:
(§4)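 CD-1 mice, 5 weeks old, male or female, groups of five, infected with 5 × 10^4 P. berghei KBG-173 parasitized erythrocytes. One 2 mg/kg oral dose given on a single day, from day −3 to +2 relative to inoculation. Controls untreated. Read-out is increase in mean survival time over controls and number alive at day +30.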

Data set [13] relates to Plasmodium berghei. In words: Antimalarial activity Plasmodium berghei KBG-173 infected in Swiss(CD-1) mouse assessed as survival at 2 mg/kg, po treated 2 day postinfection measured on day 30. Format: functional, organism-based. Details: dose 2 mg/kg. The method in brief:
as §4

The subject of data set [14] is Plasmodium berghei. In words: Antimalarial activity against Plasmodium berghei KBG-173 infected in Swiss(CD-1) mouse assessed as parasitemia at 1 mg/kg/day, po treated for 3 days measured on day 6.
Data set [15] deals with Leishmania donovani. In words: Antileishmanial activity against Leishmania donovani HU3 infected in mouse assessed as inhibition of parasites in liver at 10 mg/kg/day, po treated for 5 days administered 7 days postinfection measured after 14 days post-infection. Format: functional. The method in brief:
as §1

For data set [16], the system named is Pneumocystis carinii. In words: Antimicrobial activity against Pneumocystis carinii infected BALB/c mouse at 5 mg/kg/day, po after 21 days administered 4 weeks postinfection by methenamine silver nitrate staining method. The class given is functional, organism-based. The method in brief:
as §2

For data set [17], the system named is Plasmodium berghei. In words: Antimalarial activity against Plasmodium berghei KBG-173 infected in Swiss(CD-1) mouse assessed as survival at 4 mg/kg/day, po treated for 3 days measured on day 34. The class given is functional, organism-based. A digest of the protocol:
as §3

Data set [18] relates to Pneumocystis carinii. In words: Antimicrobial activity against Pneumocystis carinii infected BALB/c mouse at 5 mg/kg/day, po after 21 days administered 4 weeks postinfection by Giemsa staining method. Format: functional, organism-based. A digest of the protocol:
as §2

For data set [19], the system named is Plasmodium berghei. In words: Antimalarial activity against Plasmodium berghei KBG-173 infected in Swiss(CD-1) mouse assessed as mean survival time at 1 mg/kg/day, po treated for 3 days. Format: functional. A digest of the protocol: as §3
Data set [20] concerns Canis familiaris. In words: Toxicity in Beagle dog assessed as increase in methemoglobin level at 0.64 mg/kg/day, po. The class given is organism-based, Canis lupus familiaris. Set-up: route oral. The note with it: in vivo. The method in brief: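 Beagle dogs, one male and one female per enantiomer, given 0.64 mg/kg/day (0.5 mg/kg base) orally for 4 days. After a 5-week washout the same dogs received 1.91 mg/kg/day for 4 days. Methemoglobin sampled from days −6 to 36. Each dog's values are mean of duplicate determinations.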

Data set [21] deals with Pneumocystis carinii. In words: Antimicrobial activity against Pneumocystis carinii infected BALB/c mouse at 0.5 mg/kg/day, po after 21 days administered 4 weeks postinfection by methenamine silver nitrate staining method. Format: functional, organism-based. A digest of the protocol: as §2
Data set [22] concerns Plasmodium berghei. In words: Antimalarial activity Plasmodium berghei KBG-173 infected in Swiss(CD-1) mouse assessed as mean survival time at 2 mg/kg, po pretreated 2 days before infection. The class given is functional. The method in brief:
as §4

Data set [23] concerns Plasmodium berghei. In words: Antimalarial activity Plasmodium berghei KBG-173 infected in Swiss(CD-1) mouse assessed as survival at 2 mg/kg, po treated 1 day postinfection measured on day 30. The class given is functional, organism-based. Details: dose 2 mg/kg. The method in brief:
as §4

The subject of data set [24] is Leishmania donovani. In words: Antileishmanial activity against Leishmania donovani HU3 infected in mouse assessed as inhibition of parasites in liver at 100 mg/kg/day, po treated for 5 days administered 7 days postinfection measured after 14 days. The class given is functional. A digest of the protocol:
as §1

The test system of data set [25] is Pneumocystis carinii. In words: Antimicrobial activity against Pneumocystis carinii infected BALB/c mouse at 1 mg/kg/day, po after 21 days administered 4 weeks postinfection by methenamine silver nitrate staining method. Format: functional, organism-based. The method in brief:
as §2

Data set [26] concerns Pneumocystis carinii. In words: Antimicrobial activity against Pneumocystis carinii infected BALB/c mouse at 0.25 mg/kg/day, po after 21 days administered 4 weeks postinfection by methenamine silver nitrate staining method. The class given is functional, organism-based. A digest of the protocol: as §2
Data set [27] has as its system Plasmodium berghei. In words: Antimalarial activity Plasmodium berghei KBG-173 infected in Swiss(CD-1) mouse assessed as mean survival time at 2 mg/kg, po pretreated 3 days before infection. Format: functional. A digest of the protocol: as §4
The test system of data set [28] is Plasmodium berghei. In words: Antimalarial activity Plasmodium berghei KBG-173 infected in Swiss(CD-1) mouse assessed as survival at 2 mg/kg, po treated at day of infection measured on day 30. Format: functional, organism-based. Details: dose 2 mg/kg. A digest of the protocol:
as §4

The structures appear in SMILES notation. The source made the active and inactive calls. The calls are words filed in the database; no cut-off is given here.

As to `COc1cc(C)c2c(Oc3cccc(C(F)(F)F)c3)c(OC)cc(NC(C)CCCN)c2n1` (stereo unspecified) [TAFENOQUINE], the Activity result with Canis familiaris [1] is recorded as “Toxic”.
As to `CCN(CC)CCCCCCNc1cc(OC)cc2c(C)ccnc12` [SITAMAQUINE], in the data set with Leishmania donovani [2], the ED90 stood at 4.14 mg/kg and it took a dose of 1.55 mg/kg to reach the 50% effect level (ED50).
With `COc1cc(N[C@H](C)CCCN)c2nccc(C)c2c1Oc1ccc(Cl)c(Cl)c1.O=C(O)CCC(=O)O`, the result in the data set on Pneumocystis carinii [3], in the data set on Pneumocystis carinii [4], in the data set on Pneumocystis carinii [8], with Pneumocystis carinii [11], in the data set on Pneumocystis carinii [16] and in the data set on Pneumocystis carinii [18] was Active. The result in the data set with Pneumocystis carinii [21], in the data set on Pneumocystis carinii [25] and with Pneumocystis carinii [26] was Active. Besides, the inhibition in vivo (commonly the relative decrease from the control value, in per cent) at 0.4 mg/kg/day in the data set with Leishmania donovani [5] came to 61.5%. The Activity in the data set with Plasmodium berghei [6] is 0%; with Plasmodium berghei [9] it was 0.2%; in the data set on Plasmodium berghei [14], 0%; in the data set on Canis familiaris [20] it was “Toxic”. Besides, the inhibition in vivo at 5 mg/kg/day with Leishmania donovani [7] was 98%. This molecule registered an ED90 in the data set on Leishmania donovani [2] of 3.61 mg/kg. In the data set on Leishmania donovani [2], the median effective dose (ED50) (as a rule, the dose at which the effect has come halfway, by size or by number of responders) came out at 1.28 mg/kg. The MST was found to be 11.6 days with Plasmodium berghei [10], 20.5 days in the data set on Plasmodium berghei [19], 8.4 days with Plasmodium berghei [22] and 4.6 days in the data set on Plasmodium berghei [27]. In addition, the outcome in the data set with Plasmodium berghei [12], with Plasmodium berghei [13], in the data set on Plasmodium berghei [17], in the data set with Plasmodium berghei [23] and with Plasmodium berghei [28] was inactive. For the same molecule, the inhibition in vivo at 10 mg/kg/day in the data set with Leishmania donovani [15] is 99.3%. Also, the inhibition in vivo at 100 mg/kg/day in the data set with Leishmania donovani [24] came out at 99.8%.
